Tests used:
[1] = molecular target: T1, 5-hydroxytryptamine receptor 2A (Homo sapiens, UniProt P28223); assay: Displacement of [125I]DOI from human recombinant 5HT2A receptor expressed in HEK293 cells by scintillation counting; assay type: cell-based
Outline: (§1)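 Crude plasma membranes from HEK293 cells stably expressing the human receptor (5–25 μg protein), in 20 mM HEPES pH 7.4 with 10 mM MgCl2. Incubated with 0.5 nM [125I]DOI and test compound (1 pM–10 μM) for 1 h at room temperature; nonspecific binding defined with 10 μM cold DOI. Filtered, washed with ice-cold Tris buffer and scintillation counted in triplicate.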

[2] = molecular target: T2, 5-hydroxytryptamine receptor 2C (Homo sapiens, UniProt P28335); assay: Displacement of [125I]DOI from human recombinant 5HT2C receptor expressed in HEK293 cells by scintillation counting; assay type: cell-based; outline: as §1
T2 sequence (P28335 whole entry): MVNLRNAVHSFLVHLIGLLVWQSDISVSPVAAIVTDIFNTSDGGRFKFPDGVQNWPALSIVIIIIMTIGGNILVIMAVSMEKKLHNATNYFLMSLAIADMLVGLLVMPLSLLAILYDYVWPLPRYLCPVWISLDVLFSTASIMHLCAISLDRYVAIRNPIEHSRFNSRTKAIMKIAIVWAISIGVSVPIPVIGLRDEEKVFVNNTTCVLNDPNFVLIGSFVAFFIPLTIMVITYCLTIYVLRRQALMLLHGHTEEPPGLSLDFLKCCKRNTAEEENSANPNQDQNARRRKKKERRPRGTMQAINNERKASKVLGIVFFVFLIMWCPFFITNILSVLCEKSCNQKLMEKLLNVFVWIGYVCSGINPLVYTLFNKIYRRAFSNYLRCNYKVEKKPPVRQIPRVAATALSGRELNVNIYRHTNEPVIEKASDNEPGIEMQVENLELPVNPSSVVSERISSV

[3] = Antiplatelet activity in human platelet rich plasma assessed as inhibition of ADP-induced aggregation preincubated for 1 min before 5-HT and ADP challenge measured after 3 mins by turbidimetry
[4] = molecular target: T1, 5-hydroxytryptamine receptor 2A; assay: Inverse agonist activity at human 5HT2A receptor expressed in HEK293 cells assessed as inhibition of inositol phosphate accumulation; assay type: functional, cell-based
hERG (KCNH2) [5] = molecular target: T3, hERG (KCNH2) (Homo sapiens, UniProt Q12809); assay: Inhibition of human ERG at 1 uM by patch clamp assay
T3 sequence (Q12809 whole entry): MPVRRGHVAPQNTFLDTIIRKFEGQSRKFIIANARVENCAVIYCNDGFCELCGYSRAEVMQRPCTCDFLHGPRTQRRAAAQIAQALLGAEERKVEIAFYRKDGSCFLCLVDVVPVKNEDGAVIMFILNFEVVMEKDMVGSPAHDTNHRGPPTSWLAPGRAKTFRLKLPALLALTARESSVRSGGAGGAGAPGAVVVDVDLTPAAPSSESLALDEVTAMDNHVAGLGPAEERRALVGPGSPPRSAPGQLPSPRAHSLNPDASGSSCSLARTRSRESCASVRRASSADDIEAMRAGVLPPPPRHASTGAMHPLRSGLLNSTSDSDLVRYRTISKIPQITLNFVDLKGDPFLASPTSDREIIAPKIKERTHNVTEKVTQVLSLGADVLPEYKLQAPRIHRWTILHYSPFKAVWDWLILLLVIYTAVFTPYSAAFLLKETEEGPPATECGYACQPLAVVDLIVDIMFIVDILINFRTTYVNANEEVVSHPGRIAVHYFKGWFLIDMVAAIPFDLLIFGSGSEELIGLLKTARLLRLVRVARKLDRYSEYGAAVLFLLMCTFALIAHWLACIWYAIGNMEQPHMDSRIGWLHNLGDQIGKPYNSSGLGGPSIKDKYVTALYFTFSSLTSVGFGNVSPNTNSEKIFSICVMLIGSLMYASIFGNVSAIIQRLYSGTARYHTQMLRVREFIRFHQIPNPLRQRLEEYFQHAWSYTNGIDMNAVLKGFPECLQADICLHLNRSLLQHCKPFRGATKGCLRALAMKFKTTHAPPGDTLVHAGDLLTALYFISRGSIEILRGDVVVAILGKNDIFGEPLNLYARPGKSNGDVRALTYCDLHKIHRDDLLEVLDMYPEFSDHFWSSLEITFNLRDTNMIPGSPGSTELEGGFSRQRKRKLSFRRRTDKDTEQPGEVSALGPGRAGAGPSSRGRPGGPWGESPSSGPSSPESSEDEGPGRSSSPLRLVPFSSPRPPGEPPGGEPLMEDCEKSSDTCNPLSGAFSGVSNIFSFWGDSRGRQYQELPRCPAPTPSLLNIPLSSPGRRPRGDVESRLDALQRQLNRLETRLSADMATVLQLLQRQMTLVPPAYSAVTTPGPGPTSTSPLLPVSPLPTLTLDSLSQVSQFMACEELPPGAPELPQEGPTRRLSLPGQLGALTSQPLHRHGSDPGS

hERG (KCNH2) [6] = molecular target: T3, hERG (KCNH2); assay: Inhibition of human ERG at 3 uM by patch clamp assay

T1 sequence (P28223 whole entry): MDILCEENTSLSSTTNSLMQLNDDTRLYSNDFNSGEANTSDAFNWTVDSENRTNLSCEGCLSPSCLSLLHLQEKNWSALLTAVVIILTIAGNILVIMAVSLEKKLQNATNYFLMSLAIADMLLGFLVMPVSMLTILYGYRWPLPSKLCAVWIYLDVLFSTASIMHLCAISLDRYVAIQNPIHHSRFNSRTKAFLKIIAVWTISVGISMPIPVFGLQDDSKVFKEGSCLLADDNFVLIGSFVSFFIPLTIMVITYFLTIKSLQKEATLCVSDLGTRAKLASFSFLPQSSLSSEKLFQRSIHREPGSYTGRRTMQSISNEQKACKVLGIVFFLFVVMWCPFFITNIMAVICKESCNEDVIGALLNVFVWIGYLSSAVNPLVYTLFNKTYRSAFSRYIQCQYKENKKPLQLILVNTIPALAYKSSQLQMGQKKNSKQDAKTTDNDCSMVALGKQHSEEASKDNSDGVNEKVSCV

Structure (SMILES) | Ki [1] [nM] | Ki [2] [µM] | IC50 [3] [nM] | IC50 [4] [nM] | inhibition at 1 µM (hERG (KCNH2) [5]) [%] | inhibition at 3 µM (hERG (KCNH2) [6]) [%]
Cn1nccc1-c1cc(NC(=O)c2ccc(F)cc2)ccc1OCCN1CCOCC1 | 18 | > 10 | 100 |  |  | 
Cn1nccc1-c1cc(NC(=O)c2cccc(C(F)(F)F)c2)ccc1OCCN1CCCC1 | 0.6 | 1.14 | 3.2 | 23 | 80 | 
Cn1ncc(Cl)c1-c1cc(NC(=O)c2cccc(C(F)(F)F)c2)ccc1OCCN1CCNC(=O)C1 | 5.3 | > 10 | 127 |  |  | 53
CC(=O)N1CCN(CCOc2ccc(NC(=O)c3cccc(F)c3)cc2-c2ccnn2C)CC1 | 15 | > 10 | 40 |  |  | 
Cn1nccc1-c1cc(NC(=O)c2ccc(C(F)(F)F)cc2)ccc1OCCN1CCOCC1 | 2.4 | 5.9 | 61 |  | 33 | 
Cn1nccc1-c1cc(NC(=O)c2cccc(C(F)(F)F)c2)ccc1OCCN1CCNC(=O)C1 | 287 | > 10 |  |  |  | 
CC(=O)N1CCN(CCOc2ccc(NC(=O)c3cccc(C(F)(F)F)c3)cc2-c2ccnn2C)CC1 | 4.3 | 5.61 | 145 |  |  | 75
COc1cccc(C(=O)Nc2ccc(OCCN3CCN(C(N)=O)CC3)c(-c3ccnn3C)c2)c1 | 5.1 | 5.89 | 57 |  |  | 17
Cn1nccc1-c1cc(NC(=O)c2ccc(F)c(F)c2)ccc1OCCN1CCOCC1 | 4.1 | > 10 | 29 |  |  | 56
CC(=O)N1CCN(CCOc2ccc(NC(=O)c3cccc(F)c3)cc2-c2c(Cl)cnn2C)CC1 | 2.2 | 8.6 | 70 |  |  | 43
